Data reported in ChEMBL document CHEMBL3862028, “Exploring N-Arylsulfonyl-l-proline Scaffold as a Platform for Potent and Selective αvβ1 Integrin Inhibitors” (ACS Med Chem Lett, 2016).
pIC50: −log10 of the molar value.

Experiments:
[1] = molecular target: Integrin alpha-V/beta-1 (Homo sapiens, UniProt P05556+P06756); assay: Inhibition of integrin alphaVbeta1 (unknown origin)-mediated CHO cell adhesion to fibronectin preincubated for 15 to 30 mins followed by 60 min incubation for adhesion by crystal violet staining based cell adhesion assay; details: for pIC50: read-out: IC50; for IC50: read-out: pIC50 (converted)
Integrin alpha-V/beta-1, sequence (P05556 21-798 limits assumed): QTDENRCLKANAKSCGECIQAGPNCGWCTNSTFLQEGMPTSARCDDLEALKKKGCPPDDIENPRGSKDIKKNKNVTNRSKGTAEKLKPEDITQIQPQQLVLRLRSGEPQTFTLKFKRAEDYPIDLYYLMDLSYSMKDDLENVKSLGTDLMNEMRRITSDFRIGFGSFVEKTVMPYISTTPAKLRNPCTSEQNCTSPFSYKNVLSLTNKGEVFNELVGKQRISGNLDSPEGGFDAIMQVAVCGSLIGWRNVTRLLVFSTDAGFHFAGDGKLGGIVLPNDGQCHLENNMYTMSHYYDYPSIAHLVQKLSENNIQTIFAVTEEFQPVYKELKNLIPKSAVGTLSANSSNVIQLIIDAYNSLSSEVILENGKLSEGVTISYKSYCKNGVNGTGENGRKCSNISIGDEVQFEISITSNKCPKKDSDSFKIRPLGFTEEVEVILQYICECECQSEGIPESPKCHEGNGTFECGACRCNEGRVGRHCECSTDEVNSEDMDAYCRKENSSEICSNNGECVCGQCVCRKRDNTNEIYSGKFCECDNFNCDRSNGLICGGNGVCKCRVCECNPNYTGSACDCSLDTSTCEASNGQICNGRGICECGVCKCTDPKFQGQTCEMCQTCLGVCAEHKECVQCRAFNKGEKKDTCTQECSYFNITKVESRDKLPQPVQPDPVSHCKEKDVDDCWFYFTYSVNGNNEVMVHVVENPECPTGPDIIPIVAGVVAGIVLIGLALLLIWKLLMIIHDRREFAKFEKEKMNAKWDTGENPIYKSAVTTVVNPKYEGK
Integrin alpha-V/beta-1, sequence (P06756 31-889 limits assumed): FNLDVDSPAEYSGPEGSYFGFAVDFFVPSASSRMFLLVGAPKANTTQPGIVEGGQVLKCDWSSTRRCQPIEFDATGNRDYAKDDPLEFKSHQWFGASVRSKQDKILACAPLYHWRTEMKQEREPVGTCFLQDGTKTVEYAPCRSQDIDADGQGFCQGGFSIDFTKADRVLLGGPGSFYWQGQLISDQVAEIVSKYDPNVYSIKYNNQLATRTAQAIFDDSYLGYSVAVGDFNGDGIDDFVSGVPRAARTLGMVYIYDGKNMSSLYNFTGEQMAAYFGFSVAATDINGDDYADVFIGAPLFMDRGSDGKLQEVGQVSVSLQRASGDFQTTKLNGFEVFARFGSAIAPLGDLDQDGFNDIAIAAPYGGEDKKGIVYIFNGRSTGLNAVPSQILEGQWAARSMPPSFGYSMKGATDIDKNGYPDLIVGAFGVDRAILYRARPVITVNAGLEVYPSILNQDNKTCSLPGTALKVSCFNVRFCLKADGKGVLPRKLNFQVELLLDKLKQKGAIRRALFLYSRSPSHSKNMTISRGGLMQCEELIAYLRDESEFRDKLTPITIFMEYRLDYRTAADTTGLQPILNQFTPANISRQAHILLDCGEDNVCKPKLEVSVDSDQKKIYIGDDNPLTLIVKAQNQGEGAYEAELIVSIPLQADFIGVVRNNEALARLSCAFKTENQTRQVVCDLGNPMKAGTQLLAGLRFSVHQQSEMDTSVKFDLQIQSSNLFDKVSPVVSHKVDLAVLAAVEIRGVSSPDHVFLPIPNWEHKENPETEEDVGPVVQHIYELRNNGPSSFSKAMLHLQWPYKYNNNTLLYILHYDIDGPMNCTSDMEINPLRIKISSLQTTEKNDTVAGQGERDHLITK
Integrin alpha-V/beta-1, sequence (P06756 891-1048 limits assumed): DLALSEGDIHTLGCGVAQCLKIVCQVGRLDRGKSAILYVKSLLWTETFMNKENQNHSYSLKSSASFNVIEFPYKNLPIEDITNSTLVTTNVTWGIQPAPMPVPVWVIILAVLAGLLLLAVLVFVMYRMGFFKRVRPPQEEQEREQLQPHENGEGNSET
Method in brief: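 α5-deficient CHO cells engineered to express αvβ1 were tested for adhesion to fibronectin (0.3 mg/ml). Values reported as pIC50 (–logIC50, M) with standard deviation, n=3.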

[2] = molecular target: Integrin alpha-V/beta-5 (Homo sapiens, UniProt P06756+P18084); assay: Inhibition of human wild type integrin alphaVbeta5-mediated human SW480 cell adhesion to vitronectin preincubated for 15 to 30 mins followed by 60 min incubation for adhesion by crystal violet staining based cell adhesion assay
Integrin alpha-V/beta-5, sequence (P06756 31-889 limits assumed): as the sequence (P06756 31-889 limits assumed) above
Integrin alpha-V/beta-5, sequence (P06756 891-1048 limits assumed): as the sequence (P06756 891-1048 limits assumed) above
Integrin alpha-V/beta-5, sequence (P18084 24-799 limits assumed): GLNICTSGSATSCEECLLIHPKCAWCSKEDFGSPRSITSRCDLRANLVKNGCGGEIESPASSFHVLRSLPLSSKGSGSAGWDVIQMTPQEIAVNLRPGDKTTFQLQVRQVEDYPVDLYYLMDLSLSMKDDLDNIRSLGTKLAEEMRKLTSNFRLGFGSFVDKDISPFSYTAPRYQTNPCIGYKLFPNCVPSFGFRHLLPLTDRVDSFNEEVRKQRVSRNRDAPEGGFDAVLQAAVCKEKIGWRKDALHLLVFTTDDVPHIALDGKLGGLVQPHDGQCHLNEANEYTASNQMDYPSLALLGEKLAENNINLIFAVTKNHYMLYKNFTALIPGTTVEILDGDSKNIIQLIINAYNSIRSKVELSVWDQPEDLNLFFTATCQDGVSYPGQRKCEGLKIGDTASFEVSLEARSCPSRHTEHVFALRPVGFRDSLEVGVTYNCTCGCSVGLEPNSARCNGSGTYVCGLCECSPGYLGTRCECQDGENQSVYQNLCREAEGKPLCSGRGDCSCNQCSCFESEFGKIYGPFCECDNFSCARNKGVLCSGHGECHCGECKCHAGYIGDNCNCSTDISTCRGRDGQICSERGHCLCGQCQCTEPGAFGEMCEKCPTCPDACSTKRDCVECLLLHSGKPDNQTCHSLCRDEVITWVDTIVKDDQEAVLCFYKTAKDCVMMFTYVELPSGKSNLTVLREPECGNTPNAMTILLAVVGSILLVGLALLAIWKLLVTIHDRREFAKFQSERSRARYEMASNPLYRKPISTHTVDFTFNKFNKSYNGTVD
Method in brief: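 Wild-type SW480 cells adhering to vitronectin (0.1 mg/ml) served to isolate αvβ5. Values reported as pIC50 (–logIC50, M) with standard deviation, n=3.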

[3] = molecular target: Integrin alpha-V/beta-3 (Homo sapiens, UniProt P05106+P06756); assay: Inhibition of human integrin alphaVbeta3-mediated human SW480 cell adhesion to fibrinogen preincubated for 15 to 30 mins followed by 60 min incubation for adhesion by crystal violet staining based cell adhesion assay
Method in brief: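 Adhesion of SW480 cells transfected with human β3 to fibrinogen (1 mg/ml), isolating αvβ3. Values reported as pIC50 (–logIC50, M) with standard deviation, n=3.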

[4] = molecular target: Integrin alpha-V/beta-8 (Homo sapiens, UniProt P06756+P26012); assay: Inhibition of human integrin alphaVbeta8-mediated human SNB19 cell adhesion to recombinant human TGFbeta1 LAP preincubated for 15 to 30 mins followed by 60 min incubation for adhesion by crystal violet staining based cell adhesion assay; set-up: species or system SNB-19
Integrin alpha-V/beta-8, sequence (P06756 31-889 limits assumed): as the sequence (P06756 31-889 limits assumed) above
Integrin alpha-V/beta-8, sequence (P06756 891-1048 limits assumed): as the sequence (P06756 891-1048 limits assumed) above
Integrin alpha-V/beta-8, sequence (P26012 43-769 limits assumed): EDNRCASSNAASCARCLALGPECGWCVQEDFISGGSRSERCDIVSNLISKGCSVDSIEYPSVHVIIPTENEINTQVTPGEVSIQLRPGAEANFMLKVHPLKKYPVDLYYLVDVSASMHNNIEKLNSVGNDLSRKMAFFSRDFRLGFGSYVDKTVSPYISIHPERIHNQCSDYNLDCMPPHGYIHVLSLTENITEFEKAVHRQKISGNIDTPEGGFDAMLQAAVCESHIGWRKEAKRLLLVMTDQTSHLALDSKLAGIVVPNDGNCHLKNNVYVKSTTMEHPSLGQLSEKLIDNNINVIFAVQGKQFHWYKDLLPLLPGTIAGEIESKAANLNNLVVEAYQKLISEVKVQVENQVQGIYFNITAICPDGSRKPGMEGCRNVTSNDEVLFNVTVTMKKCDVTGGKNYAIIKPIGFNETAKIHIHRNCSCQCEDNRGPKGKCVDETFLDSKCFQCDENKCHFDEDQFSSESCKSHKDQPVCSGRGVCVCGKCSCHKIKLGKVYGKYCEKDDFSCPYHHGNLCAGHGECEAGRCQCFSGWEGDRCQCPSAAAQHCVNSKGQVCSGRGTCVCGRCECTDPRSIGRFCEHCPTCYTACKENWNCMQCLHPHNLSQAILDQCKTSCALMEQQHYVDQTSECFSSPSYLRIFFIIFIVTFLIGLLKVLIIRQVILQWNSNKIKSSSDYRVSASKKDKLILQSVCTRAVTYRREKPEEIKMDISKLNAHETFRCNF
Method in brief: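 The αvβ8-expressing glioma line SNB19 was tested for adhesion to recombinant human TGFβ1 LAP (1 mg/ml). Values reported as pIC50 (–logIC50, M) with standard deviation, n=3.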

[5] = molecular target: Integrin alpha-5/beta-1 (Homo sapiens, UniProt P05556+P08648); assay: Inhibition of human integrin alpha5beta1-mediated human SW480 cell adhesion to fibronectin preincubated for 15 to 30 mins followed by 60 min incubation for adhesion by crystal violet staining based cell adhesion assay
Integrin alpha-5/beta-1, sequence (P05556 21-798 limits assumed): as the sequence (P05556 21-798 limits assumed) above
Integrin alpha-5/beta-1, sequence (P08648 42-894 limits assumed): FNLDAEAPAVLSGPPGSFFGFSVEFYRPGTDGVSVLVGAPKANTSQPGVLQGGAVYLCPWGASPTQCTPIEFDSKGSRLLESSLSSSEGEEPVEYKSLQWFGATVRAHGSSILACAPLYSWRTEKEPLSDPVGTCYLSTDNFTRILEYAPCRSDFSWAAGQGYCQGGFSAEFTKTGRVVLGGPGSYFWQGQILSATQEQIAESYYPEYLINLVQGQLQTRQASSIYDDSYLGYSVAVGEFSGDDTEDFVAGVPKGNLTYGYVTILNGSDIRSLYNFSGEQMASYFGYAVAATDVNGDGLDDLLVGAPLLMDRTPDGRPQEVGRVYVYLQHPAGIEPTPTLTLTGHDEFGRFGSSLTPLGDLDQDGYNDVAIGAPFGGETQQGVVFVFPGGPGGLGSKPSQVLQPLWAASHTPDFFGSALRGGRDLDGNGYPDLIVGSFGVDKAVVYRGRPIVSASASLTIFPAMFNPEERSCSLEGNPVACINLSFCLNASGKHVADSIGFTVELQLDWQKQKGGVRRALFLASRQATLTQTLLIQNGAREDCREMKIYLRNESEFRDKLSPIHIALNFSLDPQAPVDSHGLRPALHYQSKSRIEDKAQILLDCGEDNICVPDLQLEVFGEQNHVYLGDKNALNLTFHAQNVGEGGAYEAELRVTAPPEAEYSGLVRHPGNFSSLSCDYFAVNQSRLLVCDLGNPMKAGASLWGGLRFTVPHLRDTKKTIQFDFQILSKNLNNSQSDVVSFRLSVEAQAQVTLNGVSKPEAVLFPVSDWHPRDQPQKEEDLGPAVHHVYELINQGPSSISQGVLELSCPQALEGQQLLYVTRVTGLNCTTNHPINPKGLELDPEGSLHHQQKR
Integrin alpha-5/beta-1, sequence (P08648 895-1049 limits assumed): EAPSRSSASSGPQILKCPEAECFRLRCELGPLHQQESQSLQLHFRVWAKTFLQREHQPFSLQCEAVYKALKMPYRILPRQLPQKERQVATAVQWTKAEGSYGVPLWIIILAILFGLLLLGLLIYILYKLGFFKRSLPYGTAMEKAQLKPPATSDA
Method in brief: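 Colon carcinoma SW480 cells plated on fibronectin (0.3 mg/ml) to isolate α5β1-dependent adhesion. Values reported as pIC50 (–logIC50, M) with standard deviation, n=3.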

| Structure (SMILES) | pIC50 [1] | further results |
| --- | --- | --- |
| N=C(N)NCCCCC(=O)Nc1ccc(C[C@H](NC(=O)[C@@H]2C[C@@H](F)CN2S(=O)(=O)c2ccccc2)C(=O)O)cc1 | 9.30 |  |
| N=C(N)NCCCCC(=O)Nc1ccc(C[C@H](NC(=O)[C@@H]2CCCN2S(=O)(=O)c2ccccc2[N+](=O)[O-])C(=O)O)cc1 | 6.20 |  |
| C[C@@]1(C(=O)N[C@@H](Cc2ccc(NC(=O)CCCCNC(=N)N)cc2)C(=O)O)CCCN1S(=O)(=O)c1ccccc1 |  | pIC50 ([1]; cho): < 5.00; IC50 [1]: > 10000 nM |
| N=C(N)NCCCCC(=O)Nc1ccc(C[C@H](NC(=O)[C@@H]2CSCN2S(=O)(=O)c2ccccc2)C(=O)O)cc1 | 7.80 |  |
| N=C(N)NCCCCC(=O)Nc1ccc(C[C@H](NC(=O)[C@@H]2CCCN2S(=O)(=O)c2cc(F)cc(F)c2)C(=O)O)cc1 | 7.40 |  |
| N=C(N)NCCCCC(=O)Nc1ccc(C[C@H](NC(=O)[C@@H]2CCCN2S(=O)(=O)c2cccc([N+](=O)[O-])c2)C(=O)O)cc1 | 7.89 |  |
| N=C(N)N[C@H]1CC[C@@H](C(=O)Nc2ccc(C[C@H](NC(=O)[C@@H]3CCCN3S(=O)(=O)c3ccccc3)C(=O)O)cc2)CC1 | 8.70 |  |
| Cc1cc(C)cc(S(=O)(=O)N2CCC[C@H]2C(=O)N[C@@H](Cc2ccc(NC(=O)CCCNC(=N)N)cc2)C(=O)O)c1 | 6.10 |  |
| CN(C)c1cccc2c(S(=O)(=O)N3CCC[C@H]3C(=O)N[C@@H](Cc3ccc(NC(=O)CCCCNC(=N)N)cc3)C(=O)O)cccc12 | 7.10 |  |
| Cc1ccc(S(=O)(=O)N2CCC[C@H]2C(=O)N[C@@H](Cc2ccc(NC(=O)CCCCNC(=N)N)cc2)C(=O)O)c2ccccc12 | 5.20 |  |
| Cc1cc(C)c(S(=O)(=O)N2CCC[C@H]2C(=O)N[C@@H](Cc2ccc(NC(=O)CCCCNC(=N)N)cc2)C(=O)O)c(C)c1 |  | pIC50 ([1]; cho): < 5.00; IC50 [1]: > 10000 nM |
| N=C(N)Nc1cccc(C(=O)Nc2ccc(C[C@H](NC(=O)[C@@H]3CCCN3S(=O)(=O)c3ccccc3)C(=O)O)cc2)c1 | 10.22 | pIC50 [2]: < 5.00; pIC50 [3]: 6.80; pIC50 [4]: 7.40; pIC50 [5]: 7.20 |
| N=C(N)Nc1ccc(C(=O)Nc2ccc(C[C@H](NC(=O)[C@@H]3CCCN3S(=O)(=O)c3ccccc3)C(=O)O)cc2)cc1 | 6.10 |  |
| Cc1cc(F)ccc1S(=O)(=O)N1CCC[C@H]1C(=O)N[C@@H](Cc1ccc(NC(=O)CCCCNC(=N)N)cc1)C(=O)O | 6.30 |  |
| N=C(N)NCCCCC(=O)Nc1ccc(C[C@H](NC(=O)[C@@H]2C=CCN2S(=O)(=O)c2ccccc2)C(=O)O)cc1 | 6.10 |  |
| N=C(N)NC12CC3CC(C1)CC(C(=O)Nc1ccc(C[C@H](NC(=O)[C@@H]4CCCN4S(=O)(=O)c4ccccc4)C(=O)O)cc1)(C3)C2 | 5.60 |  |
| N=C(N)NCCCCC(=O)Nc1ccc(C[C@H](NC(=O)[C@@H]2CCCN2S(=O)(=O)c2cccs2)C(=O)O)cc1 | 7.30 |  |
| CC1(C)SCN(S(=O)(=O)c2ccccc2)[C@@H]1C(=O)N[C@@H](Cc1ccc(NC(=O)CCCCNC(=N)N)cc1)C(=O)O | 5.70 |  |
| N=C(N)NCCCCC(=O)Nc1ccc(C[C@H](NC(=O)[C@@H]2C[C@H](F)CN2S(=O)(=O)c2ccccc2)C(=O)O)cc1 | 9.30 |  |

Second part, led by results:

| pIC50 [1] | Structure (SMILES) | further results |
| --- | --- | --- |
| 9.89 | O=C(CCCNC1=NCCN1)Nc1ccc(C[C@H](NC(=O)[C@@H]2CCCN2S(=O)(=O)c2ccccc2)C(=O)O)cc1 |  |
| 8.70 | O=C(CCCCNc1ccccn1)Nc1ccc(C[C@H](NC(=O)[C@@H]2CCCN2S(=O)(=O)c2ccccc2)C(=O)O)cc1 |  |
| 9.60 | N=C(N)NCCCC(=O)Nc1ccc(C[C@H](NC(=O)[C@@H]2CCCCN2S(=O)(=O)c2ccccc2)C(=O)O)cc1 | pIC50 [2]: 5.80; pIC50 [3]: 5.70; pIC50 [4]: 5.60; pIC50 [5]: 5.49 |
| 6.20 | Cc1ccc(S(=O)(=O)N2CCC[C@H]2C(=O)N[C@@H](Cc2ccc(NC(=O)CCCNC(=N)N)cc2)C(=O)O)cc1 |  |
| 10.70 | N=C(N)NCCCC(=O)Nc1ccc(C[C@H](NC(=O)[C@@H]2CCCN2S(=O)(=O)c2ccccc2)C(=O)O)cc1 |  |
| 6.49 | Cc1ccc(NCCCC(=O)Nc2ccc(C[C@H](NC(=O)[C@@H]3CCCN3S(=O)(=O)c3ccccc3)C(=O)O)cc2)nc1 |  |
| 9.70 | O=C(CCCNc1ccccn1)Nc1ccc(C[C@H](NC(=O)[C@@H]2CCCN2S(=O)(=O)c2ccccc2)C(=O)O)cc1 | pIC50 [2]: < 5.00; pIC50 [3]: < 5.00; pIC50 [4]: 6.40; pIC50 [5]: < 5.00 |
| 7.49 | N=C(N)NCCCCC(=O)Nc1ccc(C[C@H](NC(=O)[C@@H]2CCCN2S(=O)(=O)c2cccnc2)C(=O)O)cc1 |  |
| 9.49 to 9.51 | N=C(N)NCCCCC(=O)Nc1ccc(C[C@H](NC(=O)[C@@H]2CCCCN2S(=O)(=O)c2ccccc2)C(=O)O)cc1 | pIC50 [2]: 6.80; pIC50 [3]: 5.40; IC50 [1]: 0.316 nM; pIC50 [4]: 5.70; pIC50 [5]: 5.49 |
| 6.70 | Cc1cccc(NCCCC(=O)Nc2ccc(C[C@H](NC(=O)[C@@H]3CCCN3S(=O)(=O)c3ccccc3)C(=O)O)cc2)n1 |  |
| 9.20 | N=C(N)NCCCCC(=O)Nc1ccc(C[C@H](NC(=O)[C@@H]2CCCN2S(=O)(=O)c2ccccc2)C(=O)O)cc1 | pIC50 [2]: < 5.00; pIC50 [3]: < 5.00; pIC50 [4]: < 5.00; pIC50 [5]: < 5.00 |
| 8.70 | O=C(CCCCNC1=NCCCN1)Nc1ccc(C[C@H](NC(=O)[C@@H]2CCCN2S(=O)(=O)c2ccccc2)C(=O)O)cc1 |  |
| 6.80 | N=C(N)NCCCCC(=O)Nc1ccc(C[C@H](NC(=O)[C@@H]2CCN2S(=O)(=O)c2ccccc2)C(=O)O)cc1 |  |
| 5.60 | N=C(N)NCCCCC(=O)Nc1ccc(C[C@H](NC(=O)[C@@H]2CCCN2S(=O)(=O)c2ccc3ccccc3c2)C(=O)O)cc1 |  |
| 9.49 to 9.51 | O=C(CCCCNC1=NCCN1)Nc1ccc(C[C@H](NC(=O)[C@@H]2CCCN2S(=O)(=O)c2ccccc2)C(=O)O)cc1 | pIC50 [2]: 6.70; pIC50 [3]: < 5.00; IC50 [1]: 0.316 nM; pIC50 [4]: < 5.00; pIC50 [5]: < 5.00 |
| 7.30 | N=C(N)Nc1ccc(CC(=O)Nc2ccc(C[C@H](NC(=O)[C@@H]3CCCN3S(=O)(=O)c3ccccc3)C(=O)O)cc2)cc1 |  |
